Measured values: ChEMBL document CHEMBL6071141, “In vitro and in vivo evaluation of Bombesin-MMAE conjugates for targeted tumour therapy” (Eur J Med Chem, 2024)
Square brackets hold non-standard residues; d marks the D form. Peptide text beside a SMILES is read from it. Sta = CC(C)C[C@H](N)[C@@H](O)CC(=O)O; Nle = CCCC[C@H](N)C(=O)O; βAla = NCCC(=O)O

Assays:
[1] = biological target: Gastrin-releasing peptide receptor (Homo sapiens, UniProt P30550); experiment: Displacement of 125 I- [Tyr4] from bombesin receptor 2 (unknown origin) assessed as inhibition by radioligand competitive binding assay
[2] = Displacement of 125 I- [Tyr4] from bombesin receptor 1 (unknown origin) assessed as inhibition by radioligand competitive binding assay; parameters: species or system Homo sapiens
[3] = biological target: T1, Bombesin receptor subtype-3 (Homo sapiens, UniProt P32247); experiment: Displacement of 125 I- [Tyr4] from bombesin receptor 3 (unknown origin) assessed as inhibition by radioligand competitive binding assay
T1 sequence (P32247 whole entry): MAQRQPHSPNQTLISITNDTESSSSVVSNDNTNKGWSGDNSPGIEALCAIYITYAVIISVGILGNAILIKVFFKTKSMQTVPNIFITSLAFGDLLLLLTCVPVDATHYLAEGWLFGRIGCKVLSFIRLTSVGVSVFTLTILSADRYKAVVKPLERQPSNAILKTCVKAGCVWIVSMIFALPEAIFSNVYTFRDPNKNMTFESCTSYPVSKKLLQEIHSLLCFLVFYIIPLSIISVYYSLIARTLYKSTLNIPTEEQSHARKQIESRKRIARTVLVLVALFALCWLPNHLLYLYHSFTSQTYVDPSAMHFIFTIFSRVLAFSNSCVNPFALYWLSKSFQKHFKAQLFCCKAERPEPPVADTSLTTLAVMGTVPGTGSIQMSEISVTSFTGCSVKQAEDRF

[4] = Cytotoxicity against human PC-3 cells assessed as inhibition of cell growth incubated with compound for 72 hrs followed by further incubated for 72 hrs (single treatment) by CellTiter 96 aqueous assay; type: toxicity, cell-based
Procedure, shortened: (§1)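 PC-3 or MDA-MB-231 cells were treated the day after seeding with serial dilutions, from 2000 nM for conjugates and 100 nM for MMAE, for 72 h. Then the assay was stopped, or run 72 h more after a medium change (single) or re-treatment (double). Controls got 0.05 % DMSO. Read-out was MTS absorbance at 490 nm after 90 min. IC50 by non-linear regression; ≥2 experiments, triplicates.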

[5] = Cytotoxicity against human cells MDA-MB-231 assessed as inhibition of cell growth incubated for 72 hrs by CellTiter 96 aqueous assay; type: toxicity, cell-based; settings: MDA-MB-231 cells; procedure, shortened: as §1
[6] = Cytotoxicity against human MDA-MB-231 cells assessed as inhibition of cell growth incubated for 72 hrs and followed by treated with compound continued incubation for further 72 hrs (double treatment) after retreatment of compound by CellTiter 96 aqueous assay; type: toxicity, cell-based; procedure, shortened: as §1
[7] = Cytotoxicity against human PC-3 cells assessed as inhibition of cell growth incubated for 72 hrs and followed by treated with compound continued incubation for further 72 hrs (double treatment) after retreatment of compound by CellTiter 96 aqueous assay; type: toxicity, cell-based; procedure, shortened: as §1
[8] = Cytotoxicity against human MDA-MB-231 cells assessed as inhibition of cell growth incubated with compound for 72 hrs followed by further incubated for 72 hrs (single treatment) by CellTiter 96 aqueous assay; type: toxicity, cell-based; procedure, shortened: as §1
[9] = Cytotoxicity against human PC-3 cells assessed as inhibition of cell growth incubated for 72 hrs by CellTiter 96 aqueous assay; type: toxicity, cell-based; procedure, shortened: as §1

Chain of Gastrin-releasing peptide receptor (P30550 whole entry): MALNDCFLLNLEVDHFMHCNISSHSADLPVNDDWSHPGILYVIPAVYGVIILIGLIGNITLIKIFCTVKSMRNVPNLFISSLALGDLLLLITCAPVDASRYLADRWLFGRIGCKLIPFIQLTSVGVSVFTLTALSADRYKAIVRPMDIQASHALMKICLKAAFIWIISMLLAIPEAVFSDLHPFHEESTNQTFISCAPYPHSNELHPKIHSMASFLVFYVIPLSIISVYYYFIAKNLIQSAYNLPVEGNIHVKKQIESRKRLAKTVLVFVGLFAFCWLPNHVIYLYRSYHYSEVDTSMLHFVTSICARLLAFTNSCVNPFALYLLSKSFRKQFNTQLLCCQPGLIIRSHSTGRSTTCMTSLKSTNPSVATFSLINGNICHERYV

SMILES | IC50 [1] [µM] | IC50 [2] [µM] | IC50 [3] [µM] | IC50 at 144 h [4] [µM] | IC50 at 72 h [5] [µM] | IC50 at 144 h [6] [µM] | IC50 at 144 h [7] [µM] | IC50 at 144 h [8] [µM] | IC50 at 72 h [9] [µM]
CCCC[C@H](NC(=O)C[C@H](O)[C@H](CC(C)C)NC(=O)[C@H](Cc1c[nH]cn1)NC(=O)CCNC(=O)[C@@H](NC(=O)[C@H](C)NC(=O)[C@H](Cc1c[nH]c2ccccc12)NC(=O)[C@H](CCC(N)=O)NC(=O)[C@@H](Cc1ccccc1)NC(C)=O)C(C)C)C(=O)N[C@@H](CS)C(N)=O | > 10 | > 10 | > 1 | – | – | – | – | – | –
CCCC[C@H](NC(=O)C[C@H](O)[C@H](CC(C)C)NC(=O)[C@H](Cc1c[nH]cn1)NC(=O)CCNC(=O)[C@@H](NC(=O)[C@H](C)NC(=O)[C@H](Cc1c[nH]c2ccccc12)NC(=O)[C@H](CCC(N)=O)NC(=O)[C@@H](Cc1ccccc1)NC(=O)[C@H](CS)NC(C)=O)C(C)C)C(N)=O | 2.18 | > 10 | > 10 | – | – | – | – | – | –
CC(=O)N[C@@H](CS)C(=O)N[C@H](Cc1ccccc1)C(=O)N[C@@H](CCC(N)=O)C(=O)N[C@@H](Cc1c[nH]c2ccccc12)C(=O)N[C@@H](C)C(=O)N[C@H](C(=O)NCCC(=O)N[C@@H](Cc1c[nH]cn1)C(=O)N[C@@H](CC(C)C)[C@@H](O)CC(=O)N[C@@H](CC(C)C)C(N)=O)C(C)C | 5.29 | > 10 | 5.25 | – | – | – | – | – | –
CC(=O)N[C@@H](CS)C(=O)N[C@H](Cc1ccccc1)C(=O)N[C@@H](CCC(N)=O)C(=O)N[C@@H](Cc1c[nH]c2ccccc12)C(=O)N[C@@H](C)C(=O)N[C@H](C(=O)N(C)CC(=O)N[C@@H](Cc1c[nH]cn1)C(=O)N[C@@H](CC(C)C)[C@@H](O)CC(=O)N[C@@H](CC(C)C)C(N)=O)C(C)C | 0.0363 | > 10 | 3.6 | – | – | – | – | – | –
CCCC[C@H](NC(=O)C[C@H](O)[C@H](CC(C)C)NC(=O)[C@H](Cc1c[nH]cn1)NC(=O)CN(C)C(=O)[C@@H](NC(=O)[C@H](C)NC(=O)[C@H](Cc1c[nH]c2ccccc12)NC(=O)[C@H](CCC(N)=O)NC(=O)[C@@H](Cc1ccccc1)NC(C)=O)C(C)C)C(=O)N[C@@H](CS)C(N)=O | > 10 | > 10 | > 1 | – | – | – | – | – | –
CCCC[C@H](NC(=O)C[C@H](O)[C@H](CC(C)C)NC(=O)[C@H](Cc1c[nH]cn1)NC(=O)CCNC(=O)[C@@H](NC(=O)[C@H](C)NC(=O)[C@H](Cc1c[nH]c2ccccc12)NC(=O)[C@H](CCC(N)=O)NC(=O)[C@@H](Cc1ccccc1)NC(C)=O)C(C)C)C(N)=O (Ac-[dF]QWAV[βAla]H[Sta][Nle]-NH2) | > 10 | > 10 | > 10 | – | – | – | – | – | –
CCCC[C@H](NC(=O)C[C@H](O)[C@H](CC(C)C)NC(=O)[C@H](Cc1c[nH]cn1)NC(=O)CCNC(=O)[C@@H](NC(=O)[C@H](C)NC(=O)[C@H](Cc1c[nH]c2ccccc12)NC(=O)[C@H](CCC(N)=O)NC(=O)[C@@H](Cc1ccccc1)NC(=O)[C@H](CSC1CC(=O)N(CCCCCC(=O)N[C@H](C(=O)N[C@@H](CCCNC(N)=O)C(=O)Nc2ccc(COC(=O)N(C)[C@H](C(=O)N[C@H](C(=O)N(C)[C@@H]([C@@H](C)CC)[C@@H](CC(=O)N3CCC[C@H]3[C@H](OC)[C@@H](C)C(=O)N[C@H](C)[C@@H](O)c3ccccc3)OC)C(C)C)C(C)C)cc2)C(C)C)C1=O)NC(C)=O)C(C)C)C(N)=O (some centres undefined) | – | – | – | 0.132 | 1.28 | 0.176 | 0.121 | 0.218 | 0.852
CCCC[C@H](NC(=O)C[C@H](O)[C@H](CC(C)C)NC(=O)[C@H](Cc1c[nH]cn1)NC(=O)CNC(=O)[C@@H](NC(=O)[C@H](C)NC(=O)[C@H](Cc1c[nH]c2ccccc12)NC(=O)[C@H](CCC(N)=O)NC(=O)[C@@H](Cc1ccccc1)NC(C)=O)C(C)C)C(=O)N[C@@H](CS)C(N)=O | > 10 | > 10 | > 10 | – | – | – | – | – | –
CC(=O)N[C@H](Cc1ccccc1)C(=O)N[C@@H](CCC(N)=O)C(=O)N[C@@H](Cc1c[nH]c2ccccc12)C(=O)N[C@@H](C)C(=O)N[C@H](C(=O)NCC(=O)N[C@@H](Cc1c[nH]cn1)C(=O)N[C@@H](CC(C)C)[C@@H](O)CC(=O)N[C@@H](CC(C)C)C(N)=O)C(C)C | – | > 10 | 0.00111 | – | – | – | – | – | –
